Structures are written as SMILES. A value given as a limit tells only on which side of the number the result lay.

A short description of series [1]: Dissociation constant, pKa of the compound. The class given is physicochemical.
The nature of series [2]: Solubility of compound at pH 6.8. The class given is physicochemical. Conditions: buffer.
A short description of series [3]: Cmax in Sprague-Dawley rat at 10 mg/kg, po. The class given is ADME, organism-based. More on the design: dose 10 mg/kg, route oral. Conditions: in vivo. The method in brief:
(§1)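 Pharmacokinetics in naive Sprague-Dawley rats and in HCT116 tumor-bearing nude mice after single iv or oral dosing. Parameters reported as means: AUC, clearance, Vss, half-life, Cmax and oral bioavailability (F%).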

The nature of series [4]: Clearance in Sprague-Dawley rat at 2 mg/kg, iv. It counts as ADME, organism-based. More on the design: dose 2 mg/kg, route intravenous. Conditions: in vivo. An outline of the steps: as §1
Series [5] in a line: Volume of distribution at steady state in Sprague-Dawley rat at 2 mg/kg, iv. Conditions: in vivo, read-out: Vdss. It counts as ADME, organism-based. More on the design: dose 2 mg/kg, route intravenous. The method in brief:
as §1

Series [6] is described as follows: Half life in Sprague-Dawley rat at 2 mg/kg, iv. The class given is ADME, organism-based. More on the design: dose 2 mg/kg, route intravenous. Conditions: in vivo. The method in brief:
as §1

Series [7] is described as follows: Cmax in nude mouse xenografted with human HCT116 cells at 20 mg/kg, po. Conditions: in vivo. More on the design: dose 20 mg/kg, route oral. It counts as ADME, organism-based, HCT-116. The method in brief:
as §1

A short description of series [8]: Oral bioavailability in nude mouse xenografted with human HCT116 cells at 20 mg/kg. Conditions: in vivo. The class given is ADME, organism-based, HCT-116. The method in brief:
as §1

The nature of series [9]: AUC in nude mouse xenografted with human HCT116 cells at 20 mg/kg, po. The class given is ADME, organism-based, HCT-116. More on the design: dose 20 mg/kg, route oral. Conditions: in vivo. An outline of the steps: as §1
For orientation: Xenograft models place foreign cells or tissue in a host animal.

A short description of series [10]: AUC in nude mouse xenografted with human HCT116 cells at 5 mg/kg, iv. The class given is ADME, organism-based, HCT-116. More on the design: dose 5 mg/kg, route intravenous. Conditions: in vivo. The method in brief: as §1
The nature of series [11]: AUC in Sprague-Dawley rat at 2 mg/kg, iv. It counts as ADME, organism-based. More on the design: dose 2 mg/kg, route intravenous. Conditions: plasma. An outline of the steps:
as §1

Series [12] in a line: Clearance in nude mouse xenografted with human HCT116 cells at 5 mg/kg, iv. It counts as ADME, organism-based, HCT-116. More on the design: dose 5 mg/kg, route intravenous. Conditions: in vivo. An outline of the steps:
as §1

The nature of series [13]: Volume of distribution at steady state in nude mouse xenografted with human HCT116 cells at 5 mg/kg, iv. It counts as ADME, organism-based, HCT-116. More on the design: dose 5 mg/kg, route intravenous. Conditions: in vivo, read-out: Vdss. The method in brief:
as §1

Series [14] is described as follows: Half life in nude mouse xenografted with human HCT116 cells at 5 mg/kg, iv. The class given is ADME, organism-based, HCT-116. Conditions: in vivo. More on the design: dose 5 mg/kg, route intravenous. An outline of the steps:
as §1

A further series has as its system Canis familiaris. Put plainly: Plasma concentration in dog at 150 mg/kg, po administered as single dose. Conditions: in vivo. The class given is ADME, organism-based, Canis lupus familiaris. More on the design: dose 150 mg/kg, route oral.
Another series concerns Homo sapiens. Put plainly: Plasma concentration in human at 800 mg, po administered as single dose. Conditions: in vivo.
Series [15] in a line: Clearance in Sprague-Dawley rat at 5 mg/kg, iv. It counts as ADME, organism-based. More on the design: dose 5 mg/kg, route intravenous. Conditions: in vivo. An outline of the steps:
as §1

The test system of series [16] is Rattus norvegicus. Put plainly: Oral bioavailability in Sprague-Dawley rat at 10 mg/kg. The class given is ADME, organism-based. Conditions: in vivo. The method in brief:
as §1

Series [17] in a line: Metabolic stability in plasma of nude mouse xenografted with human HCT116 cells assessed as compound remaining after 3 hrs. It counts as ADME, cell-free, HCT-116. Conditions: read-out: Stability. The method in brief:
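Compound incubated in mouse plasma for three hours; percentage of compound remaining measured.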

The subject of series [18] is Rattus norvegicus. In words: AUC in Sprague-Dawley rat at 10 mg/kg, po. It counts as ADME, organism-based, Plasma. More on the design: dose 10 mg/kg, route oral. Conditions: in vivo. The method in brief:
as §1

Series [19] can be described thus: Volume of distribution at steady state in Sprague-Dawley rat at 5 mg/kg, iv. More on the design: dose 5 mg/kg, route intravenous. It counts as ADME, organism-based. Conditions: in vivo, read-out: Vdss. The method in brief: as §1
Series [20] in a line: Half life in Sprague-Dawley rat at 5 mg/kg, iv. The class given is ADME, organism-based. More on the design: dose 5 mg/kg, route intravenous. Conditions: in vivo. An outline of the steps: as §1
In series [21] the test system is Rattus norvegicus. Put plainly: AUC in Sprague-Dawley rat at 5 mg/kg, iv. The class given is ADME, organism-based, Plasma. More on the design: dose 5 mg/kg, route intravenous. Conditions: in vivo. The method in brief:
as §1

Consider `O=C(/C=C/c1ccc(CN(CCc2c[nH]c3ccccc23)CCC(F)(F)F)cc1)NO`, for which the pKa (usually the negative logarithm of the acid dissociation constant) in series [1] was 4.75.
`Cc1[nH]c2ccccc2c1CCN(Cc1ccc(/C=C/C(=O)NO)cc1)CC(F)F`: in series [1], the pKa is 4.65.
In series [1], `CCCN(CCc1c[nH]c2ccccc12)Cc1ccc(/C=C/C(=O)NO)cc1` returned a pKa of 7.9.
The same measure, in the same setting: next, `Cc1[nH]c2ccccc2c1CCN(CCC(F)F)Cc1ccc(/C=C/C(=O)NO)cc1`: 5.8; `O=C(/C=C/c1ccc(CN(CCc2c[nH]c3ccccc23)CC(F)(F)F)cc1)NO`: 3.2.
For `Cc1nn2ccccc2c1CCNCc1ccc(/C=C/C(=O)NO)cc1`, the solubility (usually the dissolved amount per volume that the medium holds) in [2] was over 1000 µg/mL. In addition, the figures for the Cmax in series [3] and in series [7] were 61 nM and 202 nM, respectively. In addition, the clearance (commonly the rate of elimination divided by the concentration) in [4] was 36.5 mL/min/kg; in [12], 46.4 mL/min/kg. Also, the figures for the Vd in [5] and in series [13] were 1.99 L/kg and 1.46 L/kg, respectively. Further, the figures for the half-life in series [6] and in [14] were 0.915 h and 1.44 h, respectively. The bioavailability (commonly dose-corrected exposure relative to a reference, in per cent) in [8] turned out to be 2%. In addition, the results for the AUC in series [9], in series [10] and in series [11] were 0.362 µM·h, 5.1 µM·h and 2.56 µM·h, respectively.
With `O=C(/C=C/c1ccc(CNCCc2c[nH]c3ccccc23)cc1)NO`, the pKa in series [1] stood at 7.65.
In the case of `O=C(CCCCCCC(=O)Nc1ccccc1)NO` [VORINOSTAT], the concentration with Canis familiaris stood at 960 nM; in the series on Homo sapiens it was 1580 nM.
In the case of `CC(C)N(CCc1c(C(C)(C)O)[nH]c2ccccc12)Cc1ccc(/C=C/C(=O)NO)cc1`, the clearance in series [15] was determined as 66 mL/min/kg; in [12] it was 176 mL/min/kg. Moreover, the Cmax (as a rule, the peak of the concentration-time curve) in [3] was 204 nM; in [7], 56 nM. In the series with Rattus norvegicus [16], this molecule gave an F of 5%. Also, the remaining at 3 h in [17] is 54%. Moreover, the bioavailability in series [8] came out at 4%. Moreover, the AUC (commonly concentration integrated over time) in the series with Rattus norvegicus [18] is 0.336 µM·h; in series [9], 0.0653 µM·h; in series [10], 0.463 µM·h; in the series with Rattus norvegicus [21] it was 1.307 µM·h. Also, the Vd in [19] was determined as 7 L/kg; in series [13] it was 5.9 L/kg. Besides, the half-life (in general, how long it takes for the measured level to halve) was 1.3 h in series [20] and 1 h in series [14].
With `CC(C)(C)c1[nH]c2ncccc2c1CCNCc1ccc(/C=C/C(=O)NO)cc1`, the highest level in series [7] (Cmax) was 849 nM. In addition, the bioavailability in series [8] is 4%. The AUC stood at 0.474 µM·h in [9] and 2.44 µM·h in series [10]. The clearance in series [12] was determined as 95 mL/min/kg. The Vd in [13] was 4.5 L/kg. The molecule also gave a half-life in series [14] of 3.3 h.
For the molecule `O=C(/C=C/c1ccc(CN(CCO)CCc2c[nH]c3ccccc23)cc1)NO` [DACINOSTAT], the pKa in series [1] amounted to 7.5.

The values are drawn from ChEMBL document CHEMBL1817582, “Optimization of the in vitro cardiac safety of hydroxamate-based histone deacetylase inhibitors” (J Med Chem, 2011).
